Data reported in ChEMBL document CHEMBL5214966, “Discovery of BT8009: A Nectin-4 Targeting Bicycle Toxin Conjugate for the Treatment of Cancer” (J Med Chem, 2022).
In brackets after ≈: the same amount, converted by molar mass. Activity calls are given as the source filed them. No cut-off for these calls is given here. *1 amine or outer side, *2 acyl side, *3 side chain or, on linkers, in order; H or OH if unused. Where a SMILES comes first, the peptide text is derived from it. Bridges are numbered along the chain shown (N, C = ends). [ ]: non-standard residue; d: D form. TATA = O=C(CC[*:1])N1CN(C(=O)CC[*:2])CN(C(=O)CC[*:3])C1

How the values were obtained:
[1] = target: T1, Nectin-4 (Homo sapiens, UniProt Q96NY8); experiment: Displacement of tracer from C-terminal FLAG-tagged human Nectin-4 (32 to 349 residues) expressed in baculovirus infected sf9 cells assessed as inhibition constant measured at 5 to 10 mins interval for 60 mins by fluorescence polarization assay
T1 sequence (Q96NY8 whole entry): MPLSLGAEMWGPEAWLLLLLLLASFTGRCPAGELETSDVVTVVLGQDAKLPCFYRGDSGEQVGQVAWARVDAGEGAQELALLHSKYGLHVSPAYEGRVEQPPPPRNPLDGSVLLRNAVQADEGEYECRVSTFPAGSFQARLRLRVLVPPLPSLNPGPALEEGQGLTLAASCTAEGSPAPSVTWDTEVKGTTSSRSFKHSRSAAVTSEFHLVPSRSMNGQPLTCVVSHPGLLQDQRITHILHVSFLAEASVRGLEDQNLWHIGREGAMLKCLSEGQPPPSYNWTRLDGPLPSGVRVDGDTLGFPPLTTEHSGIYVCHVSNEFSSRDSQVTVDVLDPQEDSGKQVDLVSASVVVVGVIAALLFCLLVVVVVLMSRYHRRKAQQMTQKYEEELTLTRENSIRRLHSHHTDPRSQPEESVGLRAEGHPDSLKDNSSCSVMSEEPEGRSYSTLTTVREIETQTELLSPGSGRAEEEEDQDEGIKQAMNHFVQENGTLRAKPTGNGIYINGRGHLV

[2] = Thermodynamic solubility of the compound in phosphate buffer at pH 7.4; assay type: physicochemical; conditions: read-out: Therm_solubility
Summary of the method: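 Thermodynamic solubility measured in phosphate buffer at pH 7.4, expressed in mg/mL.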

[3] = Stability in mouse plasma assessed as half life measured upto 24 hrs by LC-MS/MS analysis; assay type: ADME, cell-free
[4] = Stability in human plasma assessed as half life measured upto 24 hrs by LC-MS/MS analysis; assay type: ADME, cell-free
[5] = test system: MDA-MB-468; experiment: Antitumor activity against human MDA-MB-468 cells xenografted in Balb/c mouse model assessed as tumor regression at 3 mg/kg, iv twice weekly or 5 mg/kg, iv once weekly administered as bolus injection for 18 days; assay type: functional, organism-based; conditions: dose 3-5 mg/kg, time 18.0 day
Summary of the method: (§1)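 Dosing regimens were 3 mg/kg once weekly, 3 mg/kg twice weekly, or 5 mg/kg once weekly. Dosing ran 18 days. After dosing stopped, the 5 mg/kg once-weekly group was followed to day 42. Read-out was tumour growth/regression.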

[6] = Plasma protein binding in mouse by LC/MS/MS analysis; assay type: ADME, cell-free; conditions: read-out: PPB (converted)
[7] = Plasma protein binding in human LC/MS/MS analysis; assay type: ADME, cell-free; conditions: read-out: PPB (converted)
[8] = Half life in mouse at 3 mg/kg, iv administered as bolus injection; assay type: ADME, organism-based; conditions: in vivo
Summary of the method: (§2)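 Mouse pharmacokinetics after a single 3 mg/kg IV bolus. Terminal half-life, plasma clearance (mL/min/kg) and steady-state volume of distribution (L/kg) were derived from plasma levels.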

[9] = Clearance in mouse plasma at 3 mg/kg, iv administered as bolus injection; assay type: ADME, organism-based; summary of the method: as §2
[10] = Volume of distribution at steady state in mouse at 3 mg/kg, iv administered as bolus injection; assay type: ADME, organism-based; conditions: in vivo, read-out: Vdss; summary of the method: as §2
[11] = test system: MDA-MB-468; experiment: Antitumor activity against human MDA-MB-468 cells xenografted in Balb/c mouse model assessed as tumor regression 5 mg/kg, iv administered as bolus injection once weekly for 18 days and measured upto 42 days; assay type: functional, organism-based; conditions: time <= 42.0 day; summary of the method: as §1
[12] = Toxicity in Balb/c mouse assessed as drug tolerability at 3 to 5 mg/kg, iv administered as bolus injection measured upto 42 days; assay type: organism-based; conditions: in vivo, 1008 h, dose 3-5 mg/kg, time < 42 day
Summary of the method: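 Doses were 3 mg/kg once or twice weekly and 5 mg/kg once weekly over 18 days, with one group monitored to day 42.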

[13] = test system: MDA-MB-468; experiment: Antitumor activity against human MDA-MB-468 cells xenografted in Balb/c mouse model assessed as tumor regression at 3 mg/kg, iv administered as bolus injection once weekly for 18 days; assay type: functional, organism-based; conditions: time 18.0 day; summary of the method: as §1

fraction unbound [6] | fraction unbound [7] | half-life [8] | clearance [9] | Vd [10] | SMILES | Ki [1] | solubility thermodynamic [2] | half-life [3] | half-life [4] | Activity [5] | Activity [11] | Activity [12] | Activity [13]
 |  |  |  |  | CC[C@H](C)[C@@H]1NC(=O)[C@@H]2CCCN2C(=O)[C@H](Cc2c[nH]c3ccccc23)NC(=O)[C@H](CO)NC(=O)[C@H](Cc2c[nH]c3ccccc23)NC(=O)[C@H](CC(N)=O)NC(=O)[C@H](CCCCN)NC(=O)[C@H](CCSC)NC(=O)[C@@H]2CSCCC(=O)N3CN(CN(C3)C(=O)CCSC[C@@H](NC(C)=O)C(=O)N3CCC[C@H]3C(=O)N[C@@H](Cc3ccccc3)C(=O)NCC(=O)N2)C(=O)CCSC[C@@H](C(=O)N[C@H](C(=O)N[C@@H](CC(N)=O)C(=O)N[C@@H](CCCCN)C(N)=O)[C@@H](C)O)NC(=O)[C@H](Cc2c[nH]c3ccccc23)NC1=O (Ac-[dC]PFGCMKNWSWPIWCTNK-NH2; linker 1-5-15 via TATA) | 13.5 nM | 4400 µg/mL (≈ 1770 µM) | 132 min | > 1440 min |  |  |  | 
0.118 | 0.207 | 60 min | 3.5 mL/min/kg | 0.25 L/kg | CC[C@H](C)[C@@H]([C@H](CC(=O)N1CCCC1[C@@H](OC)[C@H](C)C(=O)N[C@@H](C)[C@H](O)c1ccccc1)OC)N(C)C(=O)[C@@H](NC(=O)[C@H](C(C)C)N(C)C(=O)OCc1ccc(NC(=O)[C@H](CCCNC(N)=O)NC(=O)[C@@H](NC(=O)CCCC(=O)NCCC(=O)N(C)CC(=O)N(C)CC(=O)N(C)CC(=O)N(C)CC(=O)N(C)CC(=O)N(C)CC(=O)N(C)CC(=O)N(C)CC(=O)N(C)CC(=O)N(C)CC(=O)N[C@@H](C)N[C@@H](CCCCNC(=N)N)C(=O)N[C@@H](CC(=O)O)C(=O)N[C@H]2CSCCC(=O)N3CN4CCC(=O)SC[C@H](NC(=O)[C@H](CC(C)C)NC(=O)[C@@H]5CCCN5C(=O)[C@H](CC(N)=O)NC(=O)[C@H](C(C)C)NC(=O)[C@H](CC(C)C)NC(=O)C5C[C@@H](O)CN5C2=O)C(=O)N[C@@H](CC(C)C)C(=O)N[C@@H](Cc2c[nH]cn2)C(=O)N2CCCC2C(=O)N[C@@H](CC(=O)O)C(=O)N[C@@H](Cc2c[nH]c5ccccc25)C(=O)N[C@@H](Cc2c[nH]c5ccccc25)C(=O)NC(CCCCNC(=N)N)C(=O)N[C@H](C(N)=O)CSCCC(=O)N(C4)C3)C(C)C)cc1)C(C)C (stereo partly specified) |  | 800 µg/mL (≈ 175 µM) | 264 min | > 3470 min | Active | Active | Non-Toxic | Active
